Screening results as filed in PubChem BioAssay.
In the library only some 0.54% were active in any assay of this set; here they are far more common.
PP5 primary = PP5 phosphatase inhibitors, primary screen, biochemical, fluorescence; Serine/threonine-protein phosphatase 5 (Homo sapiens), P53041; purified PP5c, OMFP substrate fluorescence; inhibition, % at 6.7 µM; 320,000 tested, 0.18% active;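 active = inhibition above the campaign's mean inhibition across all tested compounds plus 3 SD, cut at about 9.5% in these data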;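 also: 0% = DMSO only and 100% = 100 µM cantharidin control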
PKD1 kinase inh = inhibitors of human PKD1 kinase, biochemical, fluorescence polarization; PKD1 kinase fluorescence polarization assay; inhibition, % (concentration not given with the values); 200,000 tested, 0.056% active; in the data active = inhibition above about 50%
ASAP1 GAP inh = inhibitors of human ASAP1 ArfGAP activity, primary screen, biochemical, fluorescence polarization. 360,000 tested, 0.19% active. ASAP1-stimulated ARF1 GTP hydrolysis, GDP FP detection. inhibition, % at 16.5 µM. Arf-GAP with SH3 domain, ANK repeat and PH domain-containing protein 1 (Homo sapiens), …; in the data active = inhibition above about 25%;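 also: 0% = vehicle with enzyme and substrate and 100% = no enzyme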
Target sequence (Q9ULH1 325-724 limits assumed): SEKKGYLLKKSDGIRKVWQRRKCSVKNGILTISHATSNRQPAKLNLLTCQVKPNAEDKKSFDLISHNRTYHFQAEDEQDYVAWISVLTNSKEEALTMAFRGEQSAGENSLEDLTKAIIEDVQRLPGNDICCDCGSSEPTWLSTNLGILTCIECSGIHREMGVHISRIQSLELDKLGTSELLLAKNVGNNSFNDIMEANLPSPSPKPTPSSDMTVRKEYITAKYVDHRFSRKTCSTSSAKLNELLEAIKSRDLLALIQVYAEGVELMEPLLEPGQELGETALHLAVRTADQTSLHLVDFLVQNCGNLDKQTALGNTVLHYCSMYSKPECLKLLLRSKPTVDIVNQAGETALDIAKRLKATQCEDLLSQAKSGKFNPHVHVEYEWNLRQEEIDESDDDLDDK
ARFGAP1 inhibitor = inhibitors of rat ARFGAP1 GAP activity, primary screen, biochemical, fluorescence polarization, GDP tracer | Arfgap1-stimulated ARF1 GTP hydrolysis, GDP FP detection | ADP-ribosylation factor GTPase-activating protein 1 (Rattus norvegicus), Q62848 | inhibition, % at 16.5 µM | 360,000 tested, 0.26% active;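 active = inhibition above a per-plate limit, mean inhibition of low control wells plus 3 SD, cut at about 25% in these data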;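 also: 0% = DMSO wells with enzyme and 100% = wells lacking Arfgap1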
Target sequence (Q62848 1-136 limits assumed): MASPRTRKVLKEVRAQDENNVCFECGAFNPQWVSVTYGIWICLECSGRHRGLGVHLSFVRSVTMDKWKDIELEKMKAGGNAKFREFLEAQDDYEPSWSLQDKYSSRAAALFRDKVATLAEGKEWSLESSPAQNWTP
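Replicates: Single well per compound | Assay system: Truncated rat Arfgap1 GAP domain | Control set: No-Arfgap1 wells (100%) versus DMSO full-reaction wells (0%) | Times: Enzyme reaction 120 min at 25 °C after 20 min preincubation | Reagent: Human ARF1(Δ1-17)-GTP substrate | Measured by: Tracer-displacement fluorescence polarization with EDTA stop, 620/688 nm | Measure: Percent inhibition of Arfgap1-stimulated GTP hydrolysis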
ASAP1 GAP conf = ASAP1 GAP activity inhibitors, confirmation, biochemical, fluorescence polarization, human, triplicate; shares compounds with ASAP1 GAP inh; ASAP1-stimulated Arf1 GTPase, GDP fluorescence polarization; inhibition, % at 16.5 µM; 620 tested, 37% active; AID 624431, 2012;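 active = mean inhibition over triplicates exceeds the hit threshold derived for the earlier primary screening run, cut at about 25% in these data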
* = called active by the depositor; / = no result given.

SMILES | PP5 primary | PKD1 kinase inh | ASAP1 GAP inh | ARFGAP1 inhibitor | ASAP1 GAP conf
Cc1ccc(-c2csc(NC(=O)COc3ccc(N(C)S(=O)(=O)c4ccc(C)cc4)cc3)n2)cc1 | 1.0 | -4.7 | 25.3* | 4.2 | 7.3
CN(C(=O)CSc1nncn1C)C1CCCN(Cc2ccccc2F)C1 (stereo unspecified) | 0.3 | / | 30.6* | 15.4 | 1.1
Cc1cc([N+](=O)[O-])c(C)cc1-c1ccc(/C=N/NC(=O)c2cccnc2)o1 | 1.7 | -5.3 | 24.7* | -2.9 | 21.2
CC(=O)Oc1ccc2ccccc2c1C(NC(=O)Cc1ccccc1)c1ccc(Cl)cc1 (stereo unspecified) | 2.7 | -10.7 | 139.5* | 1.6 | 6.2
CCOC(=O)c1sc(NC(=O)CNCc2cccnc2)c(C(=O)OCC)c1C | 2.1 | -2.3 | 36.9* | 11.5 | 0.6
Cc1ccc(-c2nnc(N(C)C(=O)c3cccnc3)s2)cn1 | 0.9 | 0.4 | 25.6* | 0.8 | 9.2
CC1CC(C)CN(C(=O)c2cccc(N3C(=O)c4ccccc4C3=O)c2)C1 (stereo unspecified) | 0.1 | / | 24.9* | -5.5 | 7.7
COc1cccc(N(C(=O)Cn2nnc(-c3cccs3)n2)C(C(=O)NC2CCCCC2)c2ccncc2)c1 (stereo unspecified) | 5.3 | 5.9 | 4.0 | 0.5 | /
NS(=O)(=O)c1ccc(NC(=O)CN2CCN(S(=O)(=O)/C=C/c3ccccc3)CC2)cc1 | -0.2 | / | 30.2* | 8.8 | 3.7
COc1ccc(-c2nnc(SCc3ccccc3F)o2)cc1OC | 3.1 | 7.3 | 0.5 | -9.7 | /
Cc1cc2nc(-c3ccccc3)c(Cc3ccsc3)n2c(C)c1Br | / | / | 0.8 | -0.3 | /
CC1=CC(O)(c2ccccn2)P(=O)(c2ccccc2)C=C1C (stereo unspecified) | / | / | 8.4 | 5.7 | /
CN(C)c1ccc(-c2[nH][nH]c(=O)c2NC(=O)c2ccccn2)cc1 | / | / | 9.3 | -10.6 | /
COc1ccc(OCc2cc(C(=O)NC3CCOCC3)no2)c2ccccc12 | 1.8 | / | 29.9* | 0.1 | 1.5
O=C(O)C1Nc2c(O)cccc2C2C=CCC12 (stereo unspecified) | 5.5 | 11.7 | 26.2* | -3.1 | 19.8
CCN(C(=S)NCc1ccccc1)c1cccc2ccccc12 | 0.0 | -2.5 | 24.8* | -0.4 | 2.2
C[C@@H]1CN([C@H](C)CO)C(=O)CCCn2nncc2CO[C@H]1CN(C)C(=O)Nc1ccc2c(c1)OCCO2 | / | / | -13.4 | 6.3 | /
CCOC(=O)[C@]12CCCC=C1N(Cc1ccc3c(c1)OCO3)C(=O)[C@H](CC(=O)NCC13CC4CC(CC(C4)C1)C3)C2 | / | / | -2.8 | -4.0 | /
Cc1cc(Br)cn2c(Cc3ccsc3)c(-c3ccc(F)cc3)nc12 | / | / | 0.6 | -1.0 | /
Cc1ccc(-c2nnc(N(C)C(=O)c3cccnc3)s2)cc1 | 0.8 | -13.5 | -5.3 | 1.9 | /
O=c1cc(-c2ccc(O)c(O)c2)oc2c1ccc1ccccc12 | 1.4 | / | 24.7* | 9.7 | 11.5
Cc1ccc(C(=O)Oc2ccc(C(=O)COC(=O)C3CC(=O)N(Cc4ccco4)C3)cc2)cc1 (stereo unspecified) | -4.8 | -9.4 | / | / | /
C=CCN=C1NC(c2ccc(F)cc2)C(C(=O)OC)=C(C)N1Cc1ccccc1C(F)(F)F (stereo unspecified) | / | / | 24.7* | 8.6 | -2.0
Nc1ccc(Oc2cccc(Oc3ccc(N)cc3)c2)cc1 | 1.4 | 0.6 | 28.1* | 15.2 | 16.3
COc1cc(/C=N/NC(=O)c2cccc([N+](=O)[O-])c2)ccc1OCc1ccccc1 | -0.1 | -14.9 | 8.5 | -13.0 | /
SMILES | PP5 primary | PKD1 kinase inh | ASAP1 GAP inh | ARFGAP1 inhibitor | ASAP1 GAP conf
CCCS(=O)(=O)c1c(S(=O)(=O)CCC)c2cnccn2c1C(=O)c1ccc(Cl)cc1 | 0.8 | -4.0 | 27.1* | -4.8 | 6.5
COc1ccc(/C=C2\C(=O)NC(=S)N2C(=O)c2ccc(F)cc2)cc1 | -3.8 | -10.8 | 24.9* | -10.6 | 7.0
O=C(Cn1cnc2c(nnn2-c2cccc(F)c2)c1=O)Nc1ccc2c(c1)OCCO2 | -0.7 | / | 0.7 | 1.8 | /
CC1CCCCN1c1cc(C#N)c(C#N)cc1[N+](=O)[O-] (stereo unspecified) | -1.1 | 1.1 | 2.7 | 8.4 | /
COc1ccc(/C=C2\SC(=S)N(CCC(=O)NCCCn3ccnc3)C2=O)cc1 | 0.8 | / | 2.3 | 16.7 | /
CCNc1nc(NCc2ccccc2)nc(SCC(N)=O)n1 | 0.0 | -0.6 | -6.8 | -0.9 | /
O=C(COC(=O)C1CC(=O)N(Cc2ccco2)C1)c1ccc(OC(=O)c2ccco2)cc1 (stereo unspecified) | 0.9 | -10.0 | 28.4* | -2.3 | 4.3
O=C(CCCN1C(=O)/C(=C/c2ccc(F)cc2)SC1=S)NCCCn1ccnc1 | 2.4 | / | 25.7* | -3.2 | -4.0
CCN(Cc1ccccc1)C(=O)Nc1c(Cl)cccc1Cl | / | / | 10.7 | 9.6 | /
CCN1CCN(c2cc(C)c3cc(NC(=O)c4ccc(OC)c(OC)c4)ccc3n2)CC1 | 0.5 | -6.1 | 37.2* | 22.3 | 49.9*
COc1ccc(NS(=O)(=O)c2ccc(NC(=S)NC(=O)C(C)C)cc2)cc1 | 3.2 | 8.9 | 31.5* | 1.9 | 10.6
CCCCCCCCn1c2c(c(=N)c3ccccc31)CCC2 | / | -2.7 | -17.5 | -0.5 | /
CCNC(=O)N(C)[C@H]1C[C@H]2c3[nH]c4c(-c5ccc6c(c5)OCO6)cccc4c3CCN2C(=O)[C@H]1[C@H](C)O | / | / | 5.3 | -6.7 | /
COC(=O)C1=C(C)N(Cc2ccccc2C(F)(F)F)C(=NCc2ccc(OC)cc2)NC1c1cccc(F)c1 (stereo unspecified) | / | / | -11.0 | -0.6 | /
COc1cc(/C=C2/SC(N)=NC2=O)ccc1Oc1ccc([N+](=O)[O-])cc1[N+](=O)[O-] | -1.2 | 23.9 | 29.3* | -4.3 | 49.4*
CC(=O)OCC(=O)[C@@]1(O)[C@H](C)C[C@H]2[C@@H]3CCC4=CC(=O)C=C[C@]4(C)[C@@]3(F)[C@@H](O)C[C@@]21C | -0.7 | -0.2 | -4.1 | -5.0 | /
C[C@H]1CN([C@@H](C)CO)S(=O)(=O)c2ccc(C#Cc3cccnc3)cc2O[C@@H]1CN(C)C(=O)Nc1ccc2c(c1)OCO2 | / | / | 4.2 | -10.0 | /
Cc1c(C(=O)Oc2ccc(-c3cnc4ccccc4n3)cc2)cccc1[N+](=O)[O-] | -0.6 | -2.6 | 25.1* | -2.3 | 12.9
CCOc1ccc(Br)cc1S(=O)(=O)Nc1ccc(C(=O)OCC(=O)N(C)c2ccccc2)cc1 | 2.4 | -8.8 | 26.3* | 0.3 | 10.0
COc1ccc(-n2nnc3c(=O)n(CC(=O)Nc4ccc5c(c4)OCCO5)cnc32)cc1OC | 2.1 | / | 108.3* | 12.6 | 72.9*
Oc1ccccc1C=NC(N=Cc1ccccc1O)c1ccccc1O (stereo unspecified) | / | / | 17.8 | 12.8 | /
CC(=O)Nc1ccc(C(=O)Nc2cccc(-c3cnc4ccccc4n3)c2)cc1 | / | -2.9 | 39.9* | 1.2 | 80.3*
